Reference: ChEMBL document CHEMBL1240401, “Population pharmacokinetic comparison and pharmacodynamic breakpoints of ceftazidime in cystic fibrosis patients and healthy volunteers” (Antimicrob Agents Chemother, 2010)

Key:
[1] = Total clearance in healthy human subjects at 2 gram, iv administered in 5 mins infusion; format: ADME, organism-based; settings: in vivo
Procedure, shortened: (§1)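 Single-dose, single-centre, open, parallel-group trial in CF patients (n = 8) and healthy volunteers (n = 7). Each subject received 2 g ceftazidime by 5-min IV infusion; three CF patients received 1.5, 1 or 3 g instead. Venous plasma was sampled from 0 min to 12 h after the end of infusion. Drug was read at 275 nm (linear 0.6–200 mg/liter). Noncompartmental parameters were not body-size scaled.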

[2] = Total clearance in healthy human subjects at […], iv administered 20 mins infusion; format: ADME, organism-based; settings: in vivo
[3] = system: Homo sapiens; assay: fT>MIC in healthy human subjects at 6 gram/70kg, iv administered as 12 mg/l infusion every 6 hrs; format: functional
Procedure, shortened: (§2)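 Monte Carlo simulation from the population PK model, using allometric scaling by fat-free mass. All regimens gave 6 g per 70 kg WT daily, as 30-min infusions q8h or q6h, prolonged 4–5-h infusions, or continuous infusion. Protein binding was assumed to be 11%, so only the non-protein-bound fraction counts. The PK-PD breakpoint was the MIC with target-attainment probability ≥90%.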

[4] = system: Homo sapiens; assay: Volume of distribution at steady state in healthy human subjects at 2 gram, iv administered in 5 mins infusion; format: ADME, organism-based; settings: in vivo; procedure, shortened: as §1
[5] = Renal clearance in cystic fibrosis patient; format: ADME, organism-based, Kidney; settings: human, in vivo; read-out: CL_renal
[6] = system: Homo sapiens; assay: fT>MIC in cystic fibrosis patient at 6 gram/70kg, iv administered as 1 mg/l infusion every 8 hrs; format: functional; procedure, shortened: as §2
[7] = Total clearance in cystic fibrosis patient at […], iv administered 20 mins infusion; format: ADME, organism-based; settings: human, in vivo
[8] = Terminal half life in healthy human subjects at 2 gram, iv administered in 5 mins infusion; format: ADME, organism-based; settings: in vivo, read-out: beta t1/2 (converted); procedure, shortened: as §1
[9] = Terminal half life in cystic fibrosis patient at […], iv administered 20 mins infusion; format: ADME, organism-based; settings: human, in vivo, read-out: beta t1/2 (converted)
[10] = Renal clearance in healthy human subjects; format: ADME, organism-based, Kidney; settings: in vivo, read-out: CL_renal
[11] = Cmax in healthy human subjects at 2 gram, iv administered in 5 mins infusion; format: ADME, organism-based; design: route intravenous; settings: in vivo; procedure, shortened: as §1
[12] = system: Homo sapiens; assay: fT>MIC in healthy human subjects at 6 gram/70kg, iv administered as 8 mg/l infusion every 8 hrs; format: functional; procedure, shortened: as §2
[13] = Cmax in cystic fibrosis patient at 2 gram, iv administered in 5 mins infusion; format: ADME, organism-based; design: route intravenous; settings: human, in vivo; procedure, shortened: as §1
[14] = system: Homo sapiens; assay: fT>MIC in cystic fibrosis patient at 6 gram/70kg, iv administered as 6 mg/l infusion
[15] = system: Homo sapiens; assay: fT>MIC in healthy human subjects at 6 gram/70kg, iv administered as 4 mg/l infusion every 6 hrs; format: functional; procedure, shortened: as §2
[16] = system: Homo sapiens; assay: fT>MIC in cystic fibrosis patient at 6 gram/70kg, iv administered as 2 mg/l infusion every 6 hrs; format: functional; procedure, shortened: as §2
[17] = Mean residence time in healthy human subjects at 2 gram, iv administered in 5 mins infusion; format: ADME, organism-based; settings: in vivo; procedure, shortened: as §1
[18] = Total clearance in cystic fibrosis patient; format: ADME, organism-based; settings: human, in vivo
[19] = Mean residence time in cystic fibrosis patient at 2 gram, iv administered in 5 mins infusion; format: ADME, organism-based; settings: human, in vivo; procedure, shortened: as §1
[20] = Terminal half life in cystic fibrosis patient at 2 gram, iv administered in 5 mins infusion; format: ADME, organism-based; settings: human, in vivo, read-out: beta t1/2 (converted); procedure, shortened: as §1
[21] = Total clearance in cystic fibrosis patient at 2 gram, iv administered in 5 mins infusion; format: ADME, organism-based; settings: human, in vivo; procedure, shortened: as §1
[22] = system: Homo sapiens; assay: fT>MIC in healthy human subjects at 6 gram/70kg, iv administered as 3 mg/l infusion every 8 hrs; format: functional; procedure, shortened: as §2
[23] = Total clearance in juveline to adult cystic fibrosis patient; format: ADME, organism-based; settings: human, in vivo
[24] = Volume of distribution at steady state in cystic fibrosis patient at 2 gram, iv administered in 5 mins infusion; format: ADME, organism-based; settings: human, in vivo, read-out: Vdss; procedure, shortened: as §1
[25] = system: Homo sapiens; assay: fT>MIC in cystic fibrosis patient at 6 gram/70kg, iv administered as 6 mg/l infusion every 6 hrs; format: functional; procedure, shortened: as §2
[26] = Terminal half life in healthy human subjects at […], iv administered 20 mins infusion; format: ADME, organism-based; settings: in vivo, read-out: beta t1/2 (converted)

SMILES: CC(C)(O/N=C(\C(=O)N[C@@H]1C(=O)N2C(C(=O)[O-])=C(C[n+]3ccccc3)CS[C@H]12)c1csc(N)n1)C(=O)O [CEFTAZIDIME]
- clearance [1]: 110 mL/min
- clearance [2]: 101 mL/min
- fT>MIC [3]: >=40%
- Vdss [4]: 14.3 L
- CL renal [5]: 125 mL/min
- fT>MIC [6]: >=65%
- clearance [7]: 142 mL/min
- half-life [8]: 1.94 h
- half-life [9]: 1.5 h
- CL renal [10]: 100 mL/min
- Cmax [11]: 210 µg/mL
- fT>MIC [12]: >=40%
- Cmax [13]: 445 µg/mL
- fT>MIC [14]: >=40%
- fT>MIC [15]: >=65%
- fT>MIC [16]: >=65%
- MRT [17]: 2.1 h
- clearance [18]: 127 mL/min
- MRT [19]: 1.54 h
- half-life [20]: 1.48 h
- clearance [21]: 89.5 mL/min
- fT>MIC [22]: >=65%
- clearance [23]: 133 mL/min
- Vd [24]: 9.14 L
- fT>MIC [25]: >=40%
- half-life [26]: 1.76 h
